Experimental data pooled from the literature.
Compare with care: the assays were run in different laboratories.
Read-out: cell growth or viability

C[C@]1(CO)[C@H]2CC[C@@H]3CN(Cc4cccs4)[C@@H](C4=CCOC4=O)C[C@H]3[C@]2(C)CC[C@H]1O
cell death (MRC5; ATP luminescence; 25 µM, 72 h): -7.4%

COc1cc(OC)c2c(=O)cc(-c3ccccc3)oc2c1-c1c(OC)cc(OC)c2c(=O)cc(-c3ccccc3)oc12
CC50 (HS27; MTT; 24 h): > 200 µM

NCC(NC(=O)c1ccc(-c2ccc(C(F)(F)F)c(F)c2)[nH]1)c1nc(CO)cs1 (stereo not drawn)
CC50 (U87.CD4.CXCR4; XTT; 72 h): 35 µM

C[C@]1(CO)[C@H]2CC[C@@H]3CN(Cc4ccco4)[C@@H](C4=CCOC4=O)C[C@H]3[C@]2(C)CC[C@H]1O
cell death (MRC5; ATP luminescence; 25 µM, 72 h): -0.1%

CC(C)(C)CC(C)(C)Nc1c(-c2ccccc2)nc2ncccn12
viability (MDA-MB-231; MTT; 25 µM, 48 h): 58.2%

CC1(C)OC[C@@]2(C)[C@H]3CC[C@@H]4CN(Cc5cccs5)[C@@H](C5=CCOC5=O)C[C@H]4[C@]3(C)CC[C@H]2O1
cell death (MRC5; ATP luminescence; 25 µM, 72 h): -0.9%

CC(C)(C)CC(C)(C)Nc1c(-c2cccnc2)nc2ncccn12
viability (MDA-MB-231; MTT; 25 µM, 48 h): 85.2%

COc1cc(C)cc2oc(-c3ccccc3)cc(=O)c12
CC50 (HS27; MTT; 24 h): > 200 µM

Cc1cn([C@@H]2C[C@H](O)[C@@H](CNC(=O)Nc3ccc(-c4ccccc4)cc3)O2)c(=O)[nH]c1=O
CC50 (MRC5): > 50 µM

CC(C)(C)CC(C)(C)Nc1c(-c2cccc(C#N)c2)nc2ncccn12
viability (MDA-MB-231; MTT; 25 µM, 48 h): 75.8%

CCCCN1C[C@H]2CC[C@@H]3[C@]4(C)COC(C)(C)O[C@@H]4CC[C@@]3(C)[C@@H]2C[C@@H]1C1=CCOC1=O
cell death (MRC5; ATP luminescence; 25 µM, 72 h): 33.7%

COc1cc(C)cc2oc(-c3ccc(Br)cc3)cc(=O)c12
CC50 (HS27; MTT; 24 h): > 200 µM
